Laboratory results from ChEMBL document CHEMBL1137852, “Novel fluoro- and hydroxyl-containing jasmonate derivatives as highly efficient elicitors in suspension cultures of Taxus chinensis” (2004).

Assays:
Type in all cases: functional
[1] = Eliciting activity on Tc (taxuyunnanine C) content in cell cultures of Taxus chinensis
In short: (§1)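 T. chinensis suspension cells grown in 50 mL medium in 250-mL flasks. Elicitor added on day 7 after inoculation in ethanol (1 µL per mL medium); controls received an equal volume of ethanol. Tc measured by reverse-phase HPLC and expressed as mg per g dry cells; maximum content within 21 days reported. Triplicate cultures, mean ± S.D.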

[2] = Eliciting activity on Tc (taxuyunnanine C) production in cell cultures of Taxus chinensis
In short: (§2)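 T. chinensis suspension cells grown in 50 mL medium in 250-mL flasks. Elicitor added on day 7 post-inoculation in ethanol (1 µL per mL medium); controls received an equal volume of ethanol. Tc quantified by reverse-phase HPLC; maximum volumetric production (mg/L) within 21 days reported. Triplicate cultures, mean ± S.D.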

[3] = Effect on Tc (taxuyunnanine C) production in cell cultures of Taxus chinensis at a concentration of 0 uM; in short: as §2
[4] = Effect on Tc (taxuyunnanine C) production in cell cultures of Taxus chinensis at a concentration of 1 uM; in short: as §2
[5] = Effect on Tc (taxuyunnanine C) production in cell cultures of Taxus chinensis; in short: as §2
[6] = Effect on Tc (taxuyunnanine C) production in cell cultures of Taxus chinensis at a concentration of 10 uM; in short: as §2
[7] = Effect on Tc (taxuyunnanine C) content in cell cultures of Taxus chinensis at a concentration of 0 uM; in short: as §1
[8] = Effect on Tc (taxuyunnanine C) content in cell cultures of Taxus chinensis at a concentration of 1 uM; in short: as §1
[9] = Effect on Tc (taxuyunnanine C) content in cell cultures of Taxus chinensis at a concentration of 10 uM; in short: as §1
[10] = Effect on Tc (taxuyunnanine C) content in cell cultures of Taxus chinensis at a concentration of 100 uM; in short: as §1
[11] = Effect on Tc (taxuyunnanine C) content in cell cultures of Taxus chinensis at a concentration of 500 uM; in short: as §1
[12] = Effect on Tc (taxuyunnanine C) content in cell cultures of Taxus chinensis; in short: as §1
[13] = Effect on Tc (taxuyunnanine C) production in cell cultures of Taxus chinensis at a concentration of 100 uM; in short: as §2
[14] = Effect on Tc (taxuyunnanine C) production in cell cultures of Taxus chinensis at a concentration of 500 uM; in short: as §2

Row | Structure (SMILES) | Activity [1] | Activity [2] | further results
1 | CC/C=C/CC1C(=O)CCC1CC(=O)OCCOCCO (centres undefined) | 31.4 mg/g DW | 417 mg/L | –
2 | CC/C=C/CC1C(=O)CCC1CC(=O)OCC(F)(F)C(F)(F)F (centres undefined) | 38.22 mg/g DW | 480.5 mg/L | –
3 | CC/C=C/CC1C(=O)CCC1CC(=O)OCC(O)CO (centres undefined) | – | – | Activity [3]: 128 mg/L; Activity [4]: 160 mg/L; Activity [5]: 550 mg/L; Activity [6]: 358 mg/L; Activity [7]: 9.4 mg/g DW; Activity [8]: 11.6 mg/g DW; Activity [9]: 27 mg/g DW; Activity [10]: 43.2 mg/g DW; Activity [11]: 49.8 mg/g DW; Activity [12]: 47.2 mg/g DW; Activity [13]: 544 mg/L; Activity [14]: 522 mg/L
4 | CC/C=C/CC1C(=O)CCC1CC(=O)OCCO (centres undefined) | 38.1 mg/g DW | 464 mg/L | –
5 | CC/C=C/CC1C(=O)CCC1CC(=O)OCCC (centres undefined) | 27.9 mg/g DW | 357 mg/L | –
6 | CC/C=C/CC1C(=O)CCC1CC(=O)OCC(F)(F)F (centres undefined) | 34.94 mg/g DW | 440.3 mg/L | –
7 | CC/C=C/CC1C(=O)CCC1CC(=O)OC (centres undefined) | 29.2 mg/g DW | 386 mg/L | –
